Activity calls are given as the source filed them. No cut-off for these calls is given here.
What was measured:
[1] = tested on: Mus musculus; assay: Anticonvulsant activity in Swiss Albino mouse at 300 mg/kg, ip after 0.5 hr by MES test; type: functional, organism-based; set-up: dose 300 mg/kg
Method in brief: (§1)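 Mice (Swiss, 20-25 g) given i.p. doses of 30, 100 and 300 mg/kg under ADD program protocols, three per group, examined at 0.5 and 4 h in MES, scPTZ, scSTY or scPIC seizure tests. Value is the minimum dose protecting half or more of the mice.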

[2] = tested on: Mus musculus; assay: Anticonvulsant activity in Swiss Albino mouse at 300 mg/kg, ip after 4 hrs by MES test; type: functional, organism-based; set-up: dose 300 mg/kg; method in brief: as §1
[3] = tested on: Mus musculus; assay: Anticonvulsant activity in Swiss Albino mouse at 300 mg/kg, ip after 0.5 hr by scPTZ test; type: functional, organism-based; set-up: dose 300 mg/kg; method in brief: as §1
[4] = tested on: Mus musculus; assay: Anticonvulsant activity in Swiss Albino mouse at 300 mg/kg, ip after 0.5 hr by scSTY test; type: functional, organism-based; set-up: dose 300 mg/kg; method in brief: as §1
[5] = tested on: Mus musculus; assay: Anticonvulsant activity in Swiss Albino mouse at 300 mg/kg, ip after 4 hrs by scSTY test; type: functional, organism-based; set-up: dose 300 mg/kg; method in brief: as §1
[6] = tested on: Mus musculus; assay: Anticonvulsant activity in Swiss Albino mouse at 300 mg/kg, ip after 0.5 hr by scPIC test; type: functional, organism-based; set-up: dose 300 mg/kg; method in brief: as §1
[7] = tested on: Mus musculus; assay: Anticonvulsant activity in Swiss Albino mouse at 300 mg/kg, ip after 4 hrs by scPIC test; type: functional, organism-based; set-up: dose 300 mg/kg; method in brief: as §1
[8] = tested on: Mus musculus; assay: Neurotoxicity in Swiss Albino mouse at 300 mg/kg, ip after 0.5 hr by rotarod test; type: functional, organism-based; set-up: dose 300 mg/kg
Method in brief: (§2)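 Swiss mice (20-25 g) are trained on an accelerating rotorod (10 rpm, 3.2 cm rod), then injected i.p. at 30, 100 or 300 mg/kg, with three per group. Neurotoxicity means failure to keep equilibrium for at least 1 min in each of three trials, checked at 0.5 and 4 h. The value reported is the minimum dose affecting half or more of the mice.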

[9] = tested on: Mus musculus; assay: Neurotoxicity in Swiss Albino mouse at 300 mg/kg, ip after 4 hrs by rotarod test; type: functional, organism-based; set-up: dose 300 mg/kg; method in brief: as §2
[10] = tested on: Mus musculus; assay: Analgesic activity in Swiss Albino mouse assessed as number of acetic acid-induced writhing per 30 min after 100 mg/kg, ip; type: functional; settings: route intraperitoneal
Method in brief: (§3)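 Mice in groups of six dosed i.p. at 100 mg/kg, controls receiving 30% v/v PEG 400 in water. Writhing induced by i.p. 0.1 mL of 3% v/v acetic acid 1 h after drug. Writhes (abdominal stretch with at least one hind limb extended) counted over 30 min; % inhibition calculated. Mean ± SEM, Student's t test.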

[11] = tested on: Mus musculus; assay: Analgesic activity in Swiss Albino mouse assessed as inhibition of acetic acid-induced writhing responses at 100 mg/kg, ip; type: functional; settings: route intraperitoneal; method in brief: as §3
[12] = tested on: Rattus norvegicus; assay: Effect on spontaneous pain in Sprague-Dawley rat CCI model assessed as duration of paw withdrawal at 100 mg/kg, ip after 0.5 hr; type: functional; settings: route intraperitoneal
Method in brief: (§4)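 CCI rats (n = 4) dosed 100 mg/kg i.p. (vehicle 30% v/v PEG 400 in water). After 10 min acclimatization in a cage 5 cm above ground, cumulative time the ipsilateral paw was held off the floor over 5 min recorded, excluding locomotion lifts. Mean ± SEM; ANOVA/Bonferroni versus predrug.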

[13] = tested on: Rattus norvegicus; assay: Effect on spontaneous pain in Sprague-Dawley rat CCI model assessed as duration of paw withdrawal at 100 mg/kg, ip after 1 hr; type: functional; settings: route intraperitoneal; method in brief: as §4
[14] = tested on: Rattus norvegicus; assay: Effect on spontaneous pain in Sprague-Dawley rat CCI model assessed as duration of paw withdrawal at 100 mg/kg, ip after 1.5 hrs; type: functional; settings: route intraperitoneal
Method in brief: (§5)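 Unilateral CCI of sciatic nerve (Bennett and Xie) in Sprague-Dawley rats under i.p. pentobarbital sodium (65 mg/kg). Spontaneous pain is scored over 5 min after 10 min acclimatization, as cumulative time the ipsilateral paw is held off the floor. Paw lifts from locomotion or repositioning are excluded. Drug is given at 100 mg/kg i.p. with 30% v/v PEG 400 vehicle. Mean ± SEM, n = 4, compared with predrug by ANOVA/Bonferroni.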

[15] = tested on: Rattus norvegicus; assay: Effect on spontaneous pain in Sprague-Dawley rat CCI model assessed as duration of paw withdrawal at 100 mg/kg, ip after 2 hrs; type: functional; settings: route intraperitoneal; method in brief: as §5
[16] = tested on: Rattus norvegicus; assay: Anti-cold allodynia effect in Sprague-Dawley rat SNL model assessed as duration of paw withdrawal 100 mg/kg, ip after 0.5 hr; type: functional; settings: route intraperitoneal
Method in brief: (§6)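 Left L5 spinal nerve ligation under pentobarbital (65 mg/kg i.p.). Allodynic rats dosed i.p. 100 mg/kg, vehicle 30% v/v PEG 400 in water. Acetone (100-200 µL) misted onto midplantar affected paw after 10 min acclimatization; paw withdrawal duration, mean of three samples at least 3 min apart; n = 4 rats.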

[17] = tested on: Rattus norvegicus; assay: Anti-cold allodynia effect in Sprague-Dawley rat SNL model assessed as duration of paw withdrawal 100 mg/kg, ip after 1 hrs; type: functional; settings: route intraperitoneal; method in brief: as §6
[18] = tested on: Rattus norvegicus; assay: Anti-cold allodynia effect in Sprague-Dawley rat SNL model assessed as duration of paw withdrawal 100 mg/kg, ip after 1.5 hrs; type: functional; settings: route intraperitoneal; method in brief: as §6
[19] = tested on: Rattus norvegicus; assay: Anti-cold allodynia effect in Sprague-Dawley rat SNL model assessed as duration of paw withdrawal 100 mg/kg, ip after 2 hrs; type: functional; settings: route intraperitoneal; method in brief: as §6
[20] = tested on: Rattus norvegicus; assay: Anti-cold allodynia effect in Sprague-Dawley rat SNL model assessed as duration of paw withdrawal 100 mg/kg, ip after 2.5 hrs; type: functional; settings: route intraperitoneal; method in brief: as §6
[21] = tested on: Rattus norvegicus; assay: Effect on spontaneous pain in Sprague-Dawley rat CCI model assessed as duration of paw withdrawal at 100 mg/kg, ip after 2.5 hrs; type: functional; settings: route intraperitoneal; method in brief: as §5
[22] = tested on: Rattus norvegicus; assay: Antihyperalgesic effects in Sprague-Dawley rat CCI model assessed as duration of paw withdrawal at 100 mg/kg, ip after 0.5 hr; type: functional; settings: route intraperitoneal
[23] = tested on: Rattus norvegicus; assay: Antihyperalgesic effects in Sprague-Dawley rat CCI model assessed as duration of paw withdrawal at 100 mg/kg, ip after 1 hr; type: functional; settings: route intraperitoneal
[24] = tested on: Rattus norvegicus; assay: Antihyperalgesic effects in Sprague-Dawley rat CCI model assessed as duration of paw withdrawal at 100 mg/kg, ip after 1.5 hrs; type: functional; settings: route intraperitoneal
[25] = tested on: Rattus norvegicus; assay: Antihyperalgesic effects in Sprague-Dawley rat CCI model assessed as duration of paw withdrawal at 100 mg/kg, ip after 2 hrs; type: functional; settings: route intraperitoneal
[26] = tested on: Rattus norvegicus; assay: Antihyperalgesic effects in Sprague-Dawley rat CCI model assessed as duration of paw withdrawal at 100 mg/kg, ip after 2.5 hrs; type: functional; settings: route intraperitoneal
[27] = tested on: Rattus norvegicus; assay: Antihyperalgesic effects in Sprague-Dawley rat SNL model assessed as duration of paw withdrawal at 100 mg/kg, ip after 0.5 hr, ip; type: functional; settings: route intraperitoneal
Method in brief: (§7)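 L5 SNL rats (n = 4), dosed 100 mg/kg i.p. (vehicle 30% v/v PEG 400 in water). Pin-prick to midplantar ipsilateral left hindpaw; withdrawal duration, mean of three responses; ≥2 s defined abnormal. Mean ± SEM; one-way ANOVA with Bonferroni versus predrug.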

[28] = tested on: Rattus norvegicus; assay: Antihyperalgesic effects in Sprague-Dawley rat SNL model assessed as duration of paw withdrawal at 100 mg/kg, ip after 1 hr, ip; type: functional; settings: route intraperitoneal; method in brief: as §7
[29] = tested on: Rattus norvegicus; assay: Antihyperalgesic effects in Sprague-Dawley rat SNL model assessed as duration of paw withdrawal at 100 mg/kg, ip after 1.5 hrs, ip; type: functional; settings: route intraperitoneal; method in brief: as §7
[30] = tested on: Rattus norvegicus; assay: Antihyperalgesic effects in Sprague-Dawley rat SNL model assessed as duration of paw withdrawal at 100 mg/kg, ip after 2 hrs, ip; type: functional; settings: route intraperitoneal; method in brief: as §7
[31] = tested on: Rattus norvegicus; assay: Antihyperalgesic effects in Sprague-Dawley rat SNL model assessed as duration of paw withdrawal at 100 mg/kg, ip after 2.5 hrs, ip; type: functional; settings: route intraperitoneal; method in brief: as §7
[32] = tested on: Rattus norvegicus; assay: Anti-dynamic allodynia effect in Sprague-Dawley rat SNL model assessed as latency to paw withdrawal 100 mg/kg, ip after 0.5 hr; type: functional; settings: route intraperitoneal
Method in brief: (§8)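 Left L5 spinal nerve ligation rats, tested preoperatively and 9 days postoperatively, then given 100 mg/kg i.p. (vehicle 30% v/v PEG 400 in water). After 10 min acclimatization, plantar surface of affected paw stroked mildly with a cotton-bud; paw lift response recorded. n = 4; retested 0.5-2.5 h post-dose.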

[33] = tested on: Rattus norvegicus; assay: Anti-dynamic allodynia effect in Sprague-Dawley rat SNL model assessed as latency to paw withdrawal 100 mg/kg, ip after 1 hr; type: functional; settings: route intraperitoneal; method in brief: as §8
[34] = tested on: Rattus norvegicus; assay: Anti-dynamic allodynia effect in Sprague-Dawley rat SNL model assessed as latency to paw withdrawal 100 mg/kg, ip after 1.5 hrs; type: functional; settings: route intraperitoneal; method in brief: as §8
[35] = tested on: Rattus norvegicus; assay: Anti-dynamic allodynia effect in Sprague-Dawley rat SNL model assessed as latency to paw withdrawal 100 mg/kg, ip after 2 hrs; type: functional; settings: route intraperitoneal; method in brief: as §8
[36] = tested on: Rattus norvegicus; assay: Anti-dynamic allodynia effect in Sprague-Dawley rat SNL model assessed as latency to paw withdrawal 100 mg/kg, ip after 2.5 hrs; type: functional; settings: route intraperitoneal; method in brief: as §8
[37] = tested on: Rattus norvegicus; assay: Effect on spontaneous pain in Sprague-Dawley rat SNL model assessed as duration of paw withdrawal at 100 mg/kg, ip after 0.5 hr; type: functional; settings: route intraperitoneal
Method in brief: (§9)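 Rats underwent left L5 spinal nerve ligation (Kim and Chung) under i.p. pentobarbital (65 mg/kg). Spontaneous pain is recorded for 5 min after 10 min acclimatization, as cumulative duration the ipsilateral paw is lifted, excluding locomotor lifts. Dosing is 100 mg/kg i.p. in 30% v/v PEG 400/water, with testing at 0.5–2.5 h. Four rats, mean ± SEM versus predrug, one-way ANOVA with Bonferroni.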

[38] = tested on: Rattus norvegicus; assay: Effect on spontaneous pain in Sprague-Dawley rat SNL model assessed as duration of paw withdrawal at 100 mg/kg, ip after 1 hr; type: functional; settings: route intraperitoneal; method in brief: as §9
[39] = tested on: Rattus norvegicus; assay: Effect on spontaneous pain in Sprague-Dawley rat SNL model assessed as duration of paw withdrawal at 100 mg/kg, ip after 1.5 hrs; type: functional; settings: route intraperitoneal; method in brief: as §9
[40] = tested on: Rattus norvegicus; assay: Effect on spontaneous pain in Sprague-Dawley rat SNL model assessed as duration of paw withdrawal at 100 mg/kg, ip after 2 hrs; type: functional; settings: route intraperitoneal; method in brief: as §9
[41] = tested on: Rattus norvegicus; assay: Effect on spontaneous pain in Sprague-Dawley rat SNL model assessed as duration of paw withdrawal at 100 mg/kg, ip after 2.5 hrs; type: functional; settings: route intraperitoneal; method in brief: as §9

Compound	Activity [1]	Activity [2]	Activity [3]	Activity [4]	Activity [5]	Activity [6]	Activity [7]	Activity [8]	Activity [9]	Activity [10]	inhibition in vivo at 100 mg/kg [11] [%]	Activity [12] [s]	Activity [13] [s]	Activity [14] [s]	Activity [15] [s]	Activity [16] [s]	Activity [17] [s]	Activity [18] [s]	Activity [19] [s]	Activity [20] [s]	other results
C/C(=N\NC(=O)NCCCC(=O)O)c1cccc(N)c1	Active	Active	inactive	inactive	inactive	inactive	inactive	Active	Active	19.7	89	1.7	1.2	0.9	1.4	4.8	11.2	17.5	13.5	15.2	Activity [21]: 2.8 s; Activity [22]: 9.3 s; Activity [23]: 9.6 s; Activity [24]: 9.9 s; Activity [25]: 6.6 s; Activity [26]: 4.8 s; Activity [27]: 2.4 s; Activity [28]: 6.5 s; Activity [29]: 7.3 s; Activity [30]: 19.5 s; Activity [31]: 17.3 s
C/C(=N\NC(=O)NCCCC(=O)O)c1ccc(C)cc1	inactive	inactive	Active	inactive	inactive	Active	inactive	Active	inactive	32.5	82	23.9	21.8	18.3	10.9	27.2	23.9	12.9	10.7	14.3	Activity [32]: 12.5 s; Activity [33]: 9.1 s; Activity [34]: 10.9 s; Activity [35]: 12.4 s; Activity [36]: 12.02 s; Activity [21]: 10.7 s; Activity [22]: 27.3 s; Activity [23]: 13.2 s; Activity [24]: 9.6 s; Activity [25]: 5.3 s; Activity [26]: 4.2 s; Activity [37]: 22.2 s; Activity [38]: 11.1 s; Activity [39]: 6.4 s; Activity [40]: 2.9 s; Activity [41]: 3.1 s
